From PubChem
A selection: hits, their analogues and other compounds. The true share with any hit is near 3.8%.
Kir21 block: inhibitors of mouse Kir2.1 inward-rectifier potassium channel. B-score at 10 µM. hit rate 0.85% among 310,000. HEK293-Kir2.1, FluxOR thallium flux fluorescence; active compounds read low. P35561. AID 1672;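 active = fluorescence ratio B-score at or below minus 3 SD of library scores, with starting-brightness B-score within 2 SD, cut at about -4.2 in these data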;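 also: channel flux triggered by added potassium and thallium sulfate stimulus; B-score of peak minus minimum fluorescence over baseline after thallium stimulus; more negative B-score means stronger Kir2.1 block with less thallium influx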
KCNQ1 act: potentiates or activates the human KCNQ1 potassium channel | B-score at 10 µM | hit rate 0.35% among 310,000 | P51787 | CHO-K1 KCNQ1, thallium flux FluxOR fluorescence; active compounds read high | AID 2648;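 active = fluorescence ratio B-score, a plate-corrected score, at least three library SD, with initial intensity B-score within 5 SD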
Target sequence (P51787 whole entry, looked up): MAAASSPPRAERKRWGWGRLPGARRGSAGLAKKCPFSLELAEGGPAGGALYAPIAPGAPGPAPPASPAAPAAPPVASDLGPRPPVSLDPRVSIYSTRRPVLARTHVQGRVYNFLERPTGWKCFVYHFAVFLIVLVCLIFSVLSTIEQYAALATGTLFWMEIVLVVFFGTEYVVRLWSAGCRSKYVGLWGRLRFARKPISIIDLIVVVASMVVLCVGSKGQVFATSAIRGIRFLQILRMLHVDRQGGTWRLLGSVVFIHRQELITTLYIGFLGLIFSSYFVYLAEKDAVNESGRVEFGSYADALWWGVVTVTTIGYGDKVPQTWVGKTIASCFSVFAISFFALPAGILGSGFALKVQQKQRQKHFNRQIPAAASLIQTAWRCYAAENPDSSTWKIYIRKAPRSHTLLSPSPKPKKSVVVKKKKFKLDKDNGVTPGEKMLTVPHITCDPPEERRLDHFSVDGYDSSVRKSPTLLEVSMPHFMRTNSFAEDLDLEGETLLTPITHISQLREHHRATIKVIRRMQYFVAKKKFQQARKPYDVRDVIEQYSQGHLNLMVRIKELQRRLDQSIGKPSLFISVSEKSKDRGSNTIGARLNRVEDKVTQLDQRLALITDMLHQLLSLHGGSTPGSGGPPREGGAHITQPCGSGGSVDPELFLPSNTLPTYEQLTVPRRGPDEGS
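assay system = KCNQ1-transfected CHO-K1 cells | medium = assay buffer with matched DMSO | probe or stimulus = depolarizing K+/Tl+ stimulus, K2SO4 and Tl2SO4 each 12.5 mM in 5x stock | dosing = single dose | incubation = dye 90 min, compound 20 min, room temperature | detection = kinetic FluxOR fluorescence, 10 s baseline plus 110 s post-stimulus | evaluation = ratio B score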
KCNQ1 inh: blocks the human KCNQ1 potassium channel | P51787 | CHO-K1 KCNQ1, FluxOR thallium flux fluorescence; active compounds read high | B-score at 10 µM | hit rate 1.3% among 310,000;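 active = compounds whose thallium flux B-score, printed positive for inhibition, exceeds three library SD while starting fluorescence stays within three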;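 also: channel opened by potassium depolarization with thallium stimulus after 20 min compound exposure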
KCNK3 block: human KCNK3 channel inhibition, primary screen. O14649. B-score at 10 µM. hit rate 0.84% among 340,000. CHO-KCNK3 thallium flux, FluxOR fluorescence; active compounds read low. AID 602410;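 active = B-score under library mean minus 4 SD, starting fluorescence ratio at most library mean plus 5 SD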;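 also: more negative B-score means stronger inhibition of thallium flux through KCNK3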
hERG rescue: hERG (human) protection from proarrhythmic block | Q12809 | CHO-hERG, FluxOR thallium flux, dofetilide IC70 present | activation (rescue from dofetilide block), less the hit threshold, % at 10 µM | hit rate 0.51% among 310,000 | AID 1511;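 active = activation above the mean of controls blocked by dofetilide plus 5 SD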;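 also: thallium influx through hERG after potassium depolarization seen as dye fluorescence rise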
KCNK9 inh: blocks the human KCNK9 two-pore domain potassium channel; HEK293 KCNK9, FluxOR thallium flux fluorescence; active compounds read low; hit rate 1.2% among 310,000; B-score at 10 µM; Q9NPC2; AID 488922;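 active = ratio B-score over 3 SD below the library mean, with starting fluorescence within 5 SD of its mean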;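 also: negative B-score means less thallium flux so channel inhibition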
The depositor's hits bear a star; i = inactive; x = not tested or not shown.

SMILES	Kir21 block	KCNQ1 act	KCNQ1 inh	KCNK3 block	hERG rescue	KCNK9 inh
COc1ccc2c(c1)sc1nc(=O)ccn12	1.1	i	i	i	-11	i
O=C(CCn1c(=S)oc2ccccc21)Nc1ccc(F)cc1	1.9	i	i	i	-6	i
CN(C)S(=O)(=O)c1cccc(NC(=O)C(c2ccccc2)c2ccccc2)c1	1.6	i	i	i	-8	i
Cc1cccc(/C=N/NC(=O)c2cc(Br)ccc2O)n1	1.4	11*	i	i	0	i
CCOC(=O)/C=C1\SCC(=O)N1CC(O)CN1C(=O)CS/C1=C/C(=O)OCC (configuration not stated)	x	x	x	i	x	x
Cc1ccccc1OCCC(=O)Nc1ccccc1C(=O)N1CCCCC1	x	x	x	i	x	x
O=C(c1cnn(C(=O)c2ccc(O)cc2)c1)c1ccccc1O	-0.09	i	6*	x	-11	i
C[C@H]1CCC[C@]2(O[C@H](CCO)C[C@@H](O)[C@@H]2O)O1	-0.1	i	i	i	-2	i
CCOc1ccccc1CNC(=O)CCCn1ncn2c(cc3occc32)c1=O	-0.59	i	i	i	-10	i
Cc1cc(S(=O)(=O)NCc2ccncc2)c(C)cc1Br	-0.55	i	6*	i	-15	i
O=C(C[C@H]1C/C=C\C[C@H](NC(=O)OCC2c3ccccc3-c3ccccc32)C(=O)OC[C@H](Cc2ccccc2)NC1=O)N[C@H](CO)Cc1ccccc1	x	x	x	i	x	x
CCCCNc1c(-c2cccc(-c3ccc(OC)cc3)c2)nc2cc(C)ccn12	x	x	x	-8.7*	x	x
CCOC(=O)C1CCN(c2cc3c(cc2NC(=O)c2ccc(OC)c(OC)c2)n(C)c(=O)n3C)CC1	2.3	i	i	i	-7	-6.8*
CC(Cc1cccs1)NC(=O)Nc1ccc(F)cc1 (configuration not stated)	0.29	i	i	i	-12	-6.6*
CC(C)c1nc2c(s1)CCc1onc(-c3cccc([N+](=O)[O-])c3)c1-2	-0.26	i	i	i	-7	-6.7*
Cc1cc(Oc2ccc(C)c(Cl)c2)nc(SCC(=O)c2ccccc2)n1	-2.4	i	i	i	-2	-7.2*
N#C/C(=C/c1ccc(N2CCOCC2)o1)c1nc2ccccc2[nH]1	x	x	x	i	x	x
CCSc1nsc(NC(=O)Nc2ccccc2F)n1	-0.48	i	i	i	-7	i
COc1ccc(CCCc2nnc(SCC(=O)Nc3ccc(C)c(C)c3)o2)cc1	-0.41	i	i	i	-7	i
CCC(C(=O)Nc1cccc(S(=O)(=O)N(C)c2ccccc2)c1)c1ccccc1 (configuration not stated)	x	x	x	-9.9*	x	x
O=C(NCCCN1CCOCC1)c1cn(-c2ccccc2)nc1-c1cccs1	-4.5*	i	i	i	-11	i
O=c1c(/C=C(\O)c2ccccc2)nc2ccccc2n1-c1ccccc1	1.6	i	i	i	-3	-8.1*
Cc1ccc2[nH]c(C(=O)NCCN3CCCC3)cc2c1	0.16	i	i	i	-3	i
CC(C)(c1ccccc1)c1ccc(OCC(O)CN2CCCC2)cc1 (configuration not stated)	-5.3*	i	i	i	-11	i
N#CC1=C(N)Oc2ccc3ccc(O)cc3c2C1c1ccsc1 (configuration not stated)	-5*	i	i	i	-22	i
COc1ccc(C(=O)NCC(=O)N2CCN(c3ccc(F)cc3)CC2)cc1	-0.8	i	i	i	-11	i
Cc1ccccc1NC(=S)NC(=O)c1cc(-c2ccccc2)nc2ccccc12	0.72	19*	i	i	3	i
CC(C)OC(=O)C(C)(C)Oc1ccc(C(=O)c2ccc(Cl)cc2)cc1	-0.17	i	i	i	-10	i
CN(CC(=O)Nc1cccc(F)c1)CC(=O)Nc1cccc2ccccc12	x	x	x	-11*	x	x
